In ChEMBL document CHEMBL1121732, “Synthesis and pharmacological activity of thiohexital enantiomers” (J Med Chem, 1981):
Where “and” joins values, the source holds several entries; their conditions need not be identical. Equal values may be shown once.

Assays:
[1] = Ratio of LD50 to AD50 after intravenous administration; format: ADME
Method in brief: (§1)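 Therapeutic index, LD50/AD50. Both values from Litchfield-Wilcoxon curves in male CF-1 mice, 10 per dose, ≥4 doses. […] Dosing ip or iv (caudal vein), 20 mL/kg saline vehicle after 0.1 M NaOH.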

[2] = tested on: Mus musculus; test: Evaluation for duration of recovery tremors after administration of dose; format: functional
Method in brief: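 Groups of 40 male CF-1 mice, each given its compound's AD50 dose ip. Recovery tremors recorded for incidence, duration in minutes and graded severity.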

[3] = (§2) Evaluation after intravenous injection at faster rate (0.5 s); format: ADME, organism-based; conditions: mouse, in vivo
[4] = tested on: Mus musculus; test: Evaluation for the duration of action of intraperitoneal administration of dose; format: functional
[5] = Potency ratio of slower rate (LD50) to that of faster rate (LD50); format: functional
Method in brief: (§3)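 Racemate given iv via caudal vein at 20 mL/kg, either fast (about 0.5 s) or slower (about 3.0 s) injection. […] Slow-rate value compared with fast-rate value.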

[6] = tested on: Mus musculus; test: Evaluation for the onset of action of intraperitoneal administration of dose; format: functional
[7] = Potency ratio of slower rate (AD50) to that of faster rate (AD50); format: functional; method in brief: as §3
[8] = The median lethal dose evaluated after intravenous administration in barbiturates.; format: ADME
Method in brief: (§4)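 Male CF-1 mice (29.5 ± 2.5 g). Drug dissolved in 0.1 M aqueous NaOH, diluted with saline, 20 mL/kg ip or iv (caudal vein); doses as free acid. Lethality scored over 24 h. LD50 with 95% confidence limits by Litchfield-Wilcoxon from ≥4 doses giving 10-90% response, 10 mice per dose.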

[9] = tested on: Mus musculus; test: (§5) The median anesthetic dose evaluated after intraperitoneal administration in barbiturates.; format: functional
Method in brief: (§6)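 Male CF-1 mice (29.5 ± 2.5 g). Drug dissolved in 0.1 M aqueous NaOH (monosodium salt), diluted with saline, dosed at 20 mL/kg ip or iv via caudal vein; weights as free acid. Anesthesia = loss of righting reflex (no recovery from back within 1 min). AD50 with 95% confidence limits by Litchfield-Wilcoxon; ≥4 doses giving 10-90% response, 10 mice per dose.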

[10] = tested on: Mus musculus; test: as §2; format: functional; method in brief: as §6
[11] = Ratio of LD50 to AD50 after intraperitoneal administration; format: ADME; conditions: ip; read-out: Therapeutic index; method in brief: as §1
[12] = tested on: Mus musculus; test: The median anesthetic dose evaluated after intravenous administration in barbiturates.; format: functional; method in brief: as §6
[13] = Potency ratio of compound to that of racemate was measured after intraperitoneal administration; format: functional
Method in brief: (§7)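 Potency relative to the racemate, the standard, from Litchfield-Wilcoxon dose-response curves (≥4 doses, 10 male CF-1 mice each) for loss of righting reflex. Dosing ip or iv (caudal vein) at 20 mL/kg in saline after dissolving in 0.1 M NaOH.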

[14] = as §5; format: functional; conditions: ip; method in brief: as §6
[15] = Potency ratio of compound was measured after intravenous administration; format: functional; method in brief: as §7
[16] = The median lethal dose evaluated after intraperitoneal administration in barbiturates.; format: ADME; conditions: ip; method in brief: as §4
[17] = Potency ratio of compound to that of racemate was measured after intravenous administration; More potent; format: functional; method in brief: as §7
[18] = Potency ratio of compound was measured after intraperitoneal administration; More potent; format: functional; method in brief: as §7

SMILES	Therapeutic index [1]	selectivity ratio ([1]; read-out: Therapeutic index)	Duration [2]	LD50 [3]	Duration [4]	Potency ratio [5]	Onset of action [6]	Potency ratio [7]	LD50 [8]	AD50 [9]	AD50 [10]	selectivity ratio [11]	AD50 [12]	Potency ratio [13]	LD50 [14]	Potency ratio [15]	LD50 [16]	Potency ratio [17]	Potency ratio [18]
C=CCC1(C(C)C#CCC)C(=O)NC(=S)NC1=O (racemic) [RAC THIOHEXITAL]	3.4	2.7	5.8 min	31.5 mg/kg	12.36 min	1.7	3.69 min	2.15	53.5 mg/kg	25.8 mg/kg	9.2 mg/kg	2.5	19.8 mg/kg						
C=CCC1([C@H](C)C#CCC)C(=O)NC(=S)NC1=O			6.2 min							27.3 mg/kg		2.4	24.1 mg/kg	1.06 and 1.04	66.1 mg/kg	1.22			
C=CCC1([C@@H](C)C#CCC)C(=O)NC(=S)NC1=O			5.4 min		12.15 min		3.49 min			18.8 mg/kg		3.2	12.3 mg/kg	1.06			59.8 mg/kg	1.61	1.37
